Columns and labels:
[1] = target: T1, N-terminal Xaa-Pro-Lys N-methyltransferase 1 (Homo sapiens, UniProt Q9BV86); experiment: Inhibition of recombinant human full-length His6-tagged NTMT1 (1 to 222 residues) expressed in Escherichia coli BL21-CodonPlus(DE3)-RIL competent cells pre-incubated for 10 mins in presence of SAM and SAHH before RCC1-6 addition and measured after 15 mins by fluorescence based SAHH-coupled assay
T1 sequence (Q9BV86 whole entry): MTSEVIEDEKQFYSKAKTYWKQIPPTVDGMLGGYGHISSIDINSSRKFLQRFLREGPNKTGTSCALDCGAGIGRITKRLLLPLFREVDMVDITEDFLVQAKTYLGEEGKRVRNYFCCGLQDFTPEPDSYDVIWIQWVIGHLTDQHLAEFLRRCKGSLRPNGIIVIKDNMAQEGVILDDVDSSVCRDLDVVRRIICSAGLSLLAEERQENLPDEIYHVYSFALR
In short: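 Pre-incubated 10 min at 37 °C, then started with RCC1-6 (10 µL of 50 µM stock in 100 µL). Line 11 screened at 30 µM; line 12 used 0–100 µM three-fold series, four-parameter fit. Triplicate.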

[2] = target: Protein arginine N-methyltransferase 1 (Rattus norvegicus, UniProt Q63009); experiment: Inhibition of rat His6-tagged PRMT1 expressed in Escherichia coli BL21(DE3) using H4-21 peptide as substrate preincubated for 10 mins in presence of SAM followed by substrate addition by fluorescence assay
Sequence of Protein arginine N-methyltransferase 1 (Q63009 whole entry): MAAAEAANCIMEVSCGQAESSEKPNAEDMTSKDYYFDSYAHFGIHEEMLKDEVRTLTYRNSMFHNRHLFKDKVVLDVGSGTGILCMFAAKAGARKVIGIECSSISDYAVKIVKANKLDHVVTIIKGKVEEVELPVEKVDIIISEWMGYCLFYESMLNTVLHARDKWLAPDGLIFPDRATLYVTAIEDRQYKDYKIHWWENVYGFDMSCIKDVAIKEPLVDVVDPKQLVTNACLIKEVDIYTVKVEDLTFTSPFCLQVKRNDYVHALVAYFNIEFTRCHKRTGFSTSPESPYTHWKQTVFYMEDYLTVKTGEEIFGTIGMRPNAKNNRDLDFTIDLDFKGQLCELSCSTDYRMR

[3] = target: N-terminal Xaa-Pro-Lys N-methyltransferase 2 (Homo sapiens, UniProt Q5VVY1); experiment: Binding affinity to recombinant human full-length His6-tagged NTMT2 by ITC assay
Sequence of N-terminal Xaa-Pro-Lys N-methyltransferase 2 (Q5VVY1 whole entry): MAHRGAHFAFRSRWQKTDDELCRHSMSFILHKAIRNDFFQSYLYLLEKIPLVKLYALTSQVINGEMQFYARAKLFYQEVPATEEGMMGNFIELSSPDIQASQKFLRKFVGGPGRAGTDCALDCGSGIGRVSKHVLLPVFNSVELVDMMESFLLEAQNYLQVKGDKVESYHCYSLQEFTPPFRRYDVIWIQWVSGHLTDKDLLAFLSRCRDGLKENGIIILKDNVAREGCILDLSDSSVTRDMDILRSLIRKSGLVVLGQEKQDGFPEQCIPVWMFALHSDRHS
In short: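 ITC at 25 °C. Purified protein (NTMT1 for line 1, NTMT2 for line 2) in 20 mM Tris-HCl pH 7.5, 150 mM NaCl, 0.5 mM TCEP at 30–50 µM final. Compound at 0.5–1 mM in the same buffer, titrated in as 26 injections of 10 µl, 180 s apart, reference power 15 µcal/sec.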

Homo sapiens [4] = organism: Homo sapiens; experiment: Selectivity for human NTMT1 over human DNMT1 at 100 uM
In short: (§1)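 Panel of 41 PKMTs, PRMTs, DNMTs and NTMT1/2, tested at 100 µM compound in duplicate (n=2).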

Homo sapiens [5] = organism: Homo sapiens; experiment: Selectivity for human NTMT1 over human DNMT3b at 100 uM; in short: as §1
Homo sapiens [6] = organism: Homo sapiens; experiment: Selectivity for human NTMT1 over human DNMT3b/3L at 100 uM; in short: as §1
Homo sapiens [7] = organism: Homo sapiens; experiment: Selectivity for human NTMT1 over human EZH2 complex at 100 uM; in short: as §1
Homo sapiens [8] = organism: Homo sapiens; experiment: Selectivity for human NTMT1 over human EZH2 complex Y641F mutant at 100 uM; in short: as §1
Homo sapiens [9] = organism: Homo sapiens; experiment: Selectivity for human NTMT1 over human G9a at 100 uM; in short: as §1
Homo sapiens [10] = organism: Homo sapiens; experiment: Selectivity for human NTMT1 over human GLP at 100 uM; in short: as §1
Homo sapiens [11] = organism: Homo sapiens; experiment: Selectivity for human NTMT1 over GST-tagged human METTL21A at 100 uM; in short: as §1
Homo sapiens [12] = organism: Homo sapiens; experiment: Selectivity for human NTMT1 over human MLL2 complex at 100 uM; in short: as §1
Homo sapiens [13] = organism: Homo sapiens; experiment: Selectivity for human NTMT1 over human MLL3 complex at 100 uM; in short: as §1
Homo sapiens [14] = organism: Homo sapiens; experiment: Selectivity for human NTMT1 over human MLL4 complex at 100 uM; in short: as §1
Homo sapiens [15] = organism: Homo sapiens; experiment: Selectivity for human NTMT1 over human NSD3 at 100 uM; in short: as §1
Homo sapiens [16] = organism: Homo sapiens; experiment: Selectivity for human NTMT1 over human PRDM9 at 100 uM; in short: as §1
Homo sapiens [17] = organism: Homo sapiens; experiment: Selectivity for human NTMT1 over human PRDMT1 at 100 uM; in short: as §1
Homo sapiens [18] = organism: Homo sapiens; experiment: Selectivity for human NTMT1 over human PRDMT5 at 100 uM; in short: as §1
Homo sapiens [19] = organism: Homo sapiens; experiment: Selectivity for human NTMT1 over human SET1b complex at 100 uM; in short: as §1
Homo sapiens [20] = organism: Homo sapiens; experiment: Selectivity for human NTMT1 over human SET8 at 100 uM; in short: as §1
Homo sapiens [21] = organism: Homo sapiens; experiment: Selectivity for human NTMT1 over human SMYD1 at 100 uM; in short: as §1
Homo sapiens [22] = organism: Homo sapiens; experiment: Selectivity for human NTMT1 over human SMYD2 at 100 uM; in short: as §1
Homo sapiens [23] = organism: Homo sapiens; experiment: Selectivity for human NTMT1 over human SUV39H1 at 100 uM
In short: (§2)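 Single-point panel screen against 41 PKMTs, PRMTs, DNMTs and NTMT1/2. Each compound was tested at 100 µM, in duplicate (n=2).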

Homo sapiens [24] = organism: Homo sapiens; experiment: Selectivity for human NTMT2 over human ASH1L at 100 uM; in short: as §2
Homo sapiens [25] = organism: Homo sapiens; experiment: Selectivity for human NTMT2 over human DNMT1 at 100 uM; in short: as §2
Homo sapiens [26] = organism: Homo sapiens; experiment: Selectivity for human NTMT2 over human DNMT3a at 100 uM; in short: as §2
Homo sapiens [27] = organism: Homo sapiens; experiment: Selectivity for human NTMT2 over human DNMT3b at 100 uM; in short: as §2
Homo sapiens [28] = organism: Homo sapiens; experiment: Selectivity for human NTMT2 over human DNMT3b/3L at 100 uM; in short: as §2
Homo sapiens [29] = organism: Homo sapiens; experiment: Selectivity for human NTMT2 over human EZH2 complex Y641F mutant at 100 uM; in short: as §2
Homo sapiens [30] = organism: Homo sapiens; experiment: Selectivity for human NTMT2 over human G9a at 100 uM; in short: as §2
Homo sapiens [31] = organism: Homo sapiens; experiment: Selectivity for human NTMT2 over human GLP at 100 uM; in short: as §2
Homo sapiens [32] = organism: Homo sapiens; experiment: Selectivity for human NTMT2 over human MLL2 complex at 100 uM; in short: as §2
Homo sapiens [33] = organism: Homo sapiens; experiment: Selectivity for human NTMT2 over human MLL3 complex at 100 uM; in short: as §2
Homo sapiens [34] = organism: Homo sapiens; experiment: Selectivity for human NTMT2 over human NSD1 at 100 uM; in short: as §2
Homo sapiens [35] = organism: Homo sapiens; experiment: Selectivity for human NTMT2 over human NSD2 E1099K mutant at 100 uM; in short: as §2
Homo sapiens [36] = organism: Homo sapiens; experiment: Selectivity for human NTMT2 over human NSD3 at 100 uM; in short: as §2
Homo sapiens [37] = organism: Homo sapiens; experiment: Selectivity for human NTMT2 over human PRDM9 at 100 uM; in short: as §2
Homo sapiens [38] = organism: Homo sapiens; experiment: Selectivity for human NTMT2 over human PRDMT1 at 100 uM; in short: as §2
Homo sapiens [39] = organism: Homo sapiens; experiment: Selectivity for human NTMT2 over human PRDMT4 at 100 uM; in short: as §2
Homo sapiens [40] = organism: Homo sapiens; experiment: Selectivity for human NTMT2 over human PRDMT5 at 100 uM; in short: as §2
Homo sapiens [41] = organism: Homo sapiens; experiment: Selectivity for human NTMT2 over human PRDMT6 at 100 uM; in short: as §2
Homo sapiens [42] = organism: Homo sapiens; experiment: Selectivity for human NTMT2 over human PRDMT7 at 100 uM; in short: as §2
Homo sapiens [43] = organism: Homo sapiens; experiment: Selectivity for human NTMT2 over human PRDMT8 at 100 uM; in short: as §2
Homo sapiens [44] = organism: Homo sapiens; experiment: Selectivity for human NTMT2 over human SETD2 at 100 uM; in short: as §2
Homo sapiens [45] = organism: Homo sapiens; experiment: Selectivity for human NTMT2 over human SUV39H1 at 100 uM; in short: as §2
Homo sapiens [46] = organism: Homo sapiens; experiment: Selectivity for human NTMT2 over human SUV39H at 100 uM; in short: as §2
Homo sapiens [47] = organism: Homo sapiens; experiment: Selectivity for human NTMT2 over human SUV420H1TV2 at 100 uM; in short: as §2

N=C(N)NCCC[C@H](NC(=O)[C@H](CCCCN)NC(=O)[C@@H]1CCCN1C(=O)Cc1ccc(O)cc1)C(N)=O
IC50 [1]: 0.89 µM | IC50 [2]: > 100 µM | Kd [3]: 3.7 µM | Selectivity ratio (Homo sapiens [4]): > 100 | Selectivity ratio (Homo sapiens [5]): > 100 | Selectivity ratio (Homo sapiens [6]): > 100 | Selectivity ratio (Homo sapiens [7]): > 100 | Selectivity ratio (Homo sapiens [8]): > 100 | Selectivity ratio (Homo sapiens [9]): > 100 | Selectivity ratio (Homo sapiens [10]): > 100 | Selectivity ratio (Homo sapiens [11]): > 100 | Selectivity ratio (Homo sapiens [12]): > 100 | Selectivity ratio (Homo sapiens [13]): > 100 | Selectivity ratio (Homo sapiens [14]): > 100 | Selectivity ratio (Homo sapiens [15]): > 100 | Selectivity ratio (Homo sapiens [16]): > 100 | Selectivity ratio (Homo sapiens [17]): > 100 | Selectivity ratio (Homo sapiens [18]): > 100 | Selectivity ratio (Homo sapiens [19]): > 100 | Selectivity ratio (Homo sapiens [20]): > 100 | Selectivity ratio (Homo sapiens [21]): > 100 | Selectivity ratio (Homo sapiens [22]): > 100 | Selectivity ratio (Homo sapiens [23]): > 100 | Selectivity ratio (Homo sapiens [24]): > 100 | Selectivity ratio (Homo sapiens [25]): > 100 | Selectivity ratio (Homo sapiens [26]): > 100 | Selectivity ratio (Homo sapiens [27]): > 100 | Selectivity ratio (Homo sapiens [28]): > 100 | Selectivity ratio (Homo sapiens [29]): > 100 | Selectivity ratio (Homo sapiens [30]): > 100 | Selectivity ratio (Homo sapiens [31]): > 100 | Selectivity ratio (Homo sapiens [32]): > 100 | Selectivity ratio (Homo sapiens [33]): > 100 | Selectivity ratio (Homo sapiens [34]): > 100 | Selectivity ratio (Homo sapiens [35]): > 100 | Selectivity ratio (Homo sapiens [36]): > 100 | Selectivity ratio (Homo sapiens [37]): > 100 | Selectivity ratio (Homo sapiens [38]): > 100 | Selectivity ratio (Homo sapiens [39]): > 100 | Selectivity ratio (Homo sapiens [40]): > 100 | Selectivity ratio (Homo sapiens [41]): > 100 | Selectivity ratio (Homo sapiens [42]): > 100 | Selectivity ratio (Homo sapiens [43]): > 100 | Selectivity ratio (Homo sapiens [44]): > 100 | Selectivity ratio (Homo sapiens [45]): > 100 | Selectivity ratio (Homo sapiens [46]): > 100 | Selectivity ratio (Homo sapiens [47]): > 100
